MrgX1 antag = antagonists of human MrgX1 receptor, primary screen, HEK293 cells, Fluo-4 calcium flux | Mas-related G-protein coupled receptor member X1 (Homo sapiens), Q96LB2 | BAM8-22 antagonism; active compounds read low | B-score at 10 µM | 310,000 tested, 1.3% active;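 active means calcium-response B-score plate-corrected more than 3 library SD below zero, starting fluorescence within 5 deviations, no agonist response on first addition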;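 further: peak minus trough fluorescence over baseline after final BAM8-22 challenge near maximal dose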
Target sequence (Q96LB2 whole entry, looked up): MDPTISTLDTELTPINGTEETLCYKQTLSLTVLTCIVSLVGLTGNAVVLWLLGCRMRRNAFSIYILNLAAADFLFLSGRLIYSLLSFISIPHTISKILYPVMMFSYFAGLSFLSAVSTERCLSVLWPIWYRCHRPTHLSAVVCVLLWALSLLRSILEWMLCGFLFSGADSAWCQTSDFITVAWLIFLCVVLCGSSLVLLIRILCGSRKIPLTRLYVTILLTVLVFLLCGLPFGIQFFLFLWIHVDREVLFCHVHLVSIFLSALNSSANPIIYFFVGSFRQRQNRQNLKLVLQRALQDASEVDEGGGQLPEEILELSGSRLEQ
RGS4 pot = RGS4 potentiators or activators, primary screen, cell-based, HEK293 M3R inducible RGS4, calcium flux; 310,000 tested, 0.92% active; B-score at 10 µM; carbachol calcium flux Fluo4; active compounds read low;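 active means B-score of the integrated calcium signal more than 4 SD below the library mean, with starting fluorescence not abnormally high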;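 further: negative B-score means reduced calcium response which marks RGS4 activation or potentiation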
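System: HEK293 FlpIn-TREx cells, stable M3R, doxycycline-inducible RGS4. Timing: overnight RGS4 induction, 30 min dye load 37 °C, 20 min compound RT. Also added: carbachol, ECmax concentration. Measured by: Fluo4 fluorescence kinetic imaging of calcium. Evaluation: integrated calcium ratio converted to B score.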
RGS4 inh = RGS4 inhibitors, primary screen, cell-based, HEK293 M3R inducible RGS4, calcium flux; 310,000 tested, 0.45% active; Regulator of G-protein signaling 4 (Homo sapiens), P49798; Fluo-4 calcium flux; active compounds read high; triggered by carbachol at its EC20; B-score at 10 µM; AID 463165, 2010;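 active means B-score, a plate-corrected calcium signal, over three deviations above library mean, with baseline fluorescence within five deviations of library mean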;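 further: RGS4 expression induced by doxycycline in cells with stable M3 receptor; B-score is computed from the integrated fluorescence ratio over baseline after carbachol; higher B-score means a larger calcium signal and so more RGS4 inhibition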
Target sequence (P49798 whole entry, looked up): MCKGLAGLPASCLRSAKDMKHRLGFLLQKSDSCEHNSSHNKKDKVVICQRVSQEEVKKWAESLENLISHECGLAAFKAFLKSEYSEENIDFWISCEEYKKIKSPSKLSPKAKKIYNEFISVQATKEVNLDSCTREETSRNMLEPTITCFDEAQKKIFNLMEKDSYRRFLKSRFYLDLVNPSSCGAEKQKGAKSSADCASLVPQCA
MrgX1 ag = agonists of human MrgX1 receptor, primary screen, HEK293 cells, Fluo-4 calcium flux. Fluo-4 calcium fluorescence, agonist mode; active compounds read high. B-score at 10 µM. 310,000 tested, 0.44% active. AID 588627, 2011;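 active means calcium response B-score plate-corrected fluorescence ratio at least 3 library SD, with starting fluorescence B-score inside 5 SD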
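times = overnight plating, then 30 min 37 °C plus 30 min room-temperature dye loading | assay system = stable human MrgX1 HEK293 cell line | input = fifteen thousand cells per well | signal = kinetic calcium dye fluorescence, Fluo-4 NW | dosing = compound delivered in addition one of three | read-out = B-scored fluorescence response ratio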
MrgX1 allo act = positive allosteric modulators of MrgX1, primary screen, HEK293 cells, Fluo-4 calcium flux | FDSS; active compounds read high | Mas-related G-protein coupled receptor member X1 (Homo sapiens), Q96LB2 | B-score at 10 µM | 310,000 tested, 0.63% active;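 active means plate-corrected calcium response at least 3 library SD above typical, normal starting fluorescence, not activating the receptor alone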;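 further: compound read alongside a low EC10 to EC30 dose of BAM8-22 agonist; peak minus trough fluorescence over baseline measured at the second addition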
* hit, by the source's call; i = inactive; . = no result given. A selection: hits, their analogues and other compounds. The true share with any hit is near 3.5%.

SMILES | MrgX1 antag | RGS4 pot | RGS4 inh | MrgX1 ag | MrgX1 allo act
COc1cc(/C=C/c2nc3ccccc3c(=O)n2-c2ccc(O)cc2)ccc1O | i | -8.17* | i | i | i
Cc1ccc(/C=C2/C(=O)NC(=O)N(Cc3ccc(F)cc3)C2=O)o1 | i | i | 11.4* | i | i
COc1cccc(OP(=O)(Nc2ccccc2)Oc2cccc(OC)c2)c1 | i | -9.89* | i | i | i
CN1CCN(c2ccc(N)cc2Cl)CC1 | -5.26* | i | i | i | i
CC(C)(O)[C@H]1O[C@H]2CC[C@@]3(C)[C@@](O)(CC[C@H]4Cc5c([nH]c6ccccc56)[C@@]43C)C2=CC1=O | -4.6* | i | i | i | i
O=C(c1ccc2c(c1)N(Cc1ccccc1)CCS2)N1CCC2(CC1)OCCO2 | i | i | i | i | i
O=C1CN(O)C(c2ccccc2Cl)=c2cc(Br)ccc2=N1 | i | i | i | i | i
CCCCCSc1cc(OC)c(CCN(C)C)cc1OC | i | -7.71* | i | i | i
COc1ccc(CN2C(=O)NC(=O)/C(=C\c3cc(OC)c(OC)c(OC)c3)C2=O)cc1 | i | i | i | i | i
CCOc1cc2c(cc1OCC)-n1cccc1C(c1ccc(OC)cc1)NC2 (stereo unspecified) | -8.45* | i | i | i | i
C/C=C1/CC(C)C(C)(O)C(=O)OCC2CCN3CCC(OC1=O)C23 (stereo unspecified) | i | -8.22* | i | i | i
COc1ccc(-n2c(/C=C/c3ccc(O)c(O)c3)nc3ccccc3c2=O)cc1 | i | i | i | i | i
OCCOCCO | i | . | . | i | i
CCCCOc1ccc(CN2CCN(CCO)CC2)cc1 | i | i | i | i | i
CCC(C)n1c(O)c(C=NCC2CCCO2)c(=O)[nH]c1=S (stereo unspecified) | i | -10.2* | i | i | i
CN1CCN(Cc2ccccc2Sc2ccccc2)CC1 | i | -8.16* | i | i | i
Cc1ccccc1CCNCc1cc2cccc(C)c2[nH]c1=O | i | i | i | i | i
CC(C)N(CC(O)c1cccc([N+](=O)[O-])c1)C(C)C (stereo unspecified) | -6.21* | i | i | i | i
O=P(Nc1ccccc1)(Oc1ccccc1)Oc1ccccc1 | i | i | i | i | i
COc1ccc(CN2C(=O)NC(=O)/C(=C\c3cccc(OC)c3OC)C2=O)cc1 | -5.47* | i | i | i | i
COc1ccc(-c2nc3ccc(C(=O)N4CCC5(CC4)OCCO5)cc3nc2-c2ccc(OC)cc2)cc1 | i | i | i | i | i
Cc1cc(OC(C)C(=O)NCC2CCC(C(=O)O)CC2)c2c3c(c(=O)oc2c1)CCC3 (stereo unspecified) | i | i | i | i | i
CCN(CC)c1ccc(CNCCc2ccccc2F)cc1 | i | -6.97* | i | i | i
CCc1ccccc1NC(=O)CNCc1ccccc1 | i | i | i | i | i
O=C(NC(=O)c1c(F)cccc1F)Nc1cc(Cl)c(F)c(Cl)c1F | i | i | i | i | i
SMILES | MrgX1 antag | RGS4 pot | RGS4 inh | MrgX1 ag | MrgX1 allo act
C#CC1(OC(=O)c2ccccc2)CC(C)N(C)CC1C (stereo unspecified) | i | -7.03* | i | i | i
CC1(C)C[C@H]2C=C(C=O)[C@]3(C=O)C[C@]3(C)[C@H]2C1 | i | i | i | 31.6* | i
C[N+]12CCC(CC1)C(C(O)(c1cccc(Cl)c1)c1cccc(Cl)c1)C2 (stereo unspecified) | i | -9.15* | i | i | i
CN(C)c1ccc(P(=S)(N(C)C)N(C)C)cc1 | i | i | i | i | i
COc1ccc(Cn2c(O)c(/C=N/NC(=O)c3ccncc3)c(=O)[nH]c2=O)cc1 | i | i | i | i | i
C=CCN1C(=O)NC(=O)/C(=C/c2ccoc2)C1=O | -6.46* | i | i | i | i
Cc1cc(OCC(=O)N2C[C@H]3C[C@@H](C2)c2cccc(=O)n2C3)c2c(C)cc(=O)oc2c1 | i | i | i | i | i
CN1C2CCC1CC(=NO)C2 | -5.28* | i | i | i | i
CC1(C)C(=O)C=C[C@]2(C)[C@H]3CC[C@@]4(C)[C@H](c5ccoc5)OC(=O)[C@H]5O[C@]54[C@]3(C)[C@H](O)C[C@@H]12 | i | i | i | i | i
CCN1C(=O)NC(=O)/C(=C\c2cn(CC(=O)N3CCCC3)c3ccccc23)C1=O | i | i | i | i | i
C=C(C=O)CC1CC(O)[C@]2(C)OC3C[C@@H]4OC5C[C@]6(C)O[C@]7(C)CCC8OC9C[C@]%10(C)OC(/C(C)=C\CO)C(O)CC%10OC9CC(C)C8OC7CC6O[C@]5(C)C/C=C\C4OC3CC2O1 (stereo partly specified) | i | . | . | i | i
COC(=O)C1=C(c2cc3ccccc3o2)C[C@@H]2CC[C@H]1N2C(=O)NCc1ccc(C(F)(F)F)cc1 | i | i | i | i | 9.17*
COc1cc(N2CCOCC2)ccc1/C=C1\C(=O)NC(=O)N(Cc2ccc3c(c2)OCO3)C1=O | i | i | i | i | 11.8*
Nc1c(C(=O)NCc2ccco2)c2nc3ccccc3nc2n1Cc1ccccc1 | i | i | i | i | i
CCOC(=O)C1(CCCc2ccccc2)CCN(C2CCCC2)CC1 | i | -7* | i | i | i
C/C=C1/C[C@@H](C)[C@](O)(CO)C(=O)OCC2=CCN3CC[C@@H](OC1=O)[C@@H]23 | i | . | . | i | i
O=C(N/N=C/c1c(O)n(CCc2ccc(F)cc2)c(=O)[nH]c1=O)c1ccccc1 | i | i | i | i | i
C[N+]1(C)[C@@H]2CC[C@H]1CC(OC(=O)C(CO)c1ccccc1)C2 (stereo partly specified) | i | i | i | i | i
O=c1[nH]c(=O)n(-c2ccccc2F)c(O)c1/C=C1\C=Nc2ccccc21 | i | i | 11.1* | 47.3* | i
O=c1[nH]c(=S)n(C2CC2)c(O)c1C=Nc1ccc2c(c1)OCO2 | i | i | i | i | i
COC(=O)CCCC(NC(=S)N1CC2C[C@@H](C1)Cn1c2cccc1=O)C(=O)OC (stereo partly specified) | i | i | i | i | i
COc1ccc(-n2c(/C=C/c3cccc(F)c3)nc3ccccc3c2=O)c(OC)c1 | i | i | i | i | i
CCOP(=S)(OCC)c1ccc(N(C)C)cc1 | i | i | i | i | 10.2*
